Bioassay records deposited in PubChem by several laboratories.
ABCG2 block = inhibitors of human ABCG2 transporter, ABCB1 counter-screen; Q9UNQ0; IgMXP3 cells, JC-1 efflux, flow cytometry; inhibition, % at 6.6 µM; 0.1% of 190,000 active; AID 1325;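 active = inhibition above 80%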
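Times: 10 min at 25 °C | Test system: Two drug-resistant human cell lines, ABCG2 and ABCB1 | Quantity: 3 million cells/mL final, two lines in 1:1 ratio | Signal: Flow cytometry, 530 nm JC-1 signal | Dosing: Compound at 6.6 µM | Controls: Nicardipine and DMSO wells | Reagent: JC-1 as fluorescent efflux pump substrate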
Lmaj promast = reduces viability of Leishmania major promastigotes | 9% of 200,000 active | inhibition, % at 10 µM | resazurin fluorescence viability;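 note: promastigotes grown with compound for 44 hours at 28 °C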
ABCB1 block = human ABCB1 inhibition, ABCG2 as counter-screen; P08183; CCRF-Adr cells, JC-1 efflux, flow cytometry; inhibition, % at 6.6 µM; 0.067% of 190,000 active; in the data active = inhibition above about 40%;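 note: higher value means more JC-1 retained so stronger ABCB1 efflux block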
PKD1 kinase inh = blocks activity of human protein kinase D1; Q15139; inhibition, % (test concentration not listed); PKD1 kinase fluorescence polarization assay; 0.056% of 200,000 active
Target sequence (Q15139 whole entry, looked up): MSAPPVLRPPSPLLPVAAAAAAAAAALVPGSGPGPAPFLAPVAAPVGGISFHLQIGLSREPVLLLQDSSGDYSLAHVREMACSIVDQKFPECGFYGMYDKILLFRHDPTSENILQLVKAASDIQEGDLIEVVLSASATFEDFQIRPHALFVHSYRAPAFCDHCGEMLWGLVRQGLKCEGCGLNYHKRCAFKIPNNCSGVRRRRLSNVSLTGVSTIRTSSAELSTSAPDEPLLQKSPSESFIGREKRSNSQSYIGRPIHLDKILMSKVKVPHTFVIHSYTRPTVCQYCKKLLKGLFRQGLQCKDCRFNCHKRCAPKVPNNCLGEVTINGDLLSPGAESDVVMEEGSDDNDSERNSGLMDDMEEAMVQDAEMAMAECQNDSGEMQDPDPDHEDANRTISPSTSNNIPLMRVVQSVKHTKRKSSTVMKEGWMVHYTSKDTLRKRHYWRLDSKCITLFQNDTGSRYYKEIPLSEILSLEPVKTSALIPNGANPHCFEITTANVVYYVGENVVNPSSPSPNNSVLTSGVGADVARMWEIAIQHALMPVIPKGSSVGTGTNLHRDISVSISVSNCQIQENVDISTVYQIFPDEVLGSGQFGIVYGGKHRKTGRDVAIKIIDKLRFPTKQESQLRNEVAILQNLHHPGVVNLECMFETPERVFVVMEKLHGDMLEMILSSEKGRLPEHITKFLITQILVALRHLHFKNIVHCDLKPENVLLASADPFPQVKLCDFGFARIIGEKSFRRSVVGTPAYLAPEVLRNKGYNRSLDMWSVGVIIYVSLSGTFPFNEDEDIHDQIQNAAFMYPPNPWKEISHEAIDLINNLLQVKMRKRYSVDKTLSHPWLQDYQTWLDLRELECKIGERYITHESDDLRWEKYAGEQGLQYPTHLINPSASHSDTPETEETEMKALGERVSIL
Avidin bead fluor = compound fluoresces at 488/530 nm on avidin beads | compound fluorescence 488/530 nm, flow cytometry; active compounds read high | fluorescence (KMESF) at 10 µM | 0.38% of 220,000 active; in the data active = fluorescence above about 47
GSH bead fluor = compound fluoresces at 488/530 nm on GSH beads. 0.25% of 190,000 active. fluorescence (KMESF) at 10 µM. GSH beads flow cytometry, compound fluorescence 488/530 nm; active compounds read high; in the data active = fluorescence above about 89;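 note: glutathione beads carrying GST-tagged Bcl family fusion proteins plus one bare bead set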
Hits are given with their value; 0 = inactive; - = no result given. The entries come from a sample that favours hits as a whole. Cut-off read from the data, not from the text of the source, unless noted: active = inhibition above about 50%; inactive = the rest.

SMILES | ABCG2 block | Lmaj promast | ABCB1 block | PKD1 kinase inh | Avidin bead fluor | GSH bead fluor
COc1ccc(C2c3[nH]c4ccccc4c3CCN2C(=O)c2cn3ccccc3n2)c(F)c1 (centres undefined) | 0 | 53 | 0 | 0 | 0 | 0
CC1(C)COC(/C=C/c2cccc([N+](=O)[O-])c2)=N1 | 0 | 98 | 0 | 0 | 0 | 0
COc1cc([N+](=O)[O-])ccc1NC(=O)CC(C)C | 0 | 0 | 0 | 0 | 0 | 0
COc1ccc(OC)c(C(=O)CSc2nnc(-c3ccc(OC)c(OC)c3)o2)c1 | 0 | 0 | 0 | 0 | 0 | 0
COC(=O)c1[nH]c2ccc(C)cc2c1NC(=O)CN1CCCc2ccccc21 | 0 | 0 | 0 | 0 | 0 | 0
Cc1ccc(-n2c(=O)c3sccc3n(CC(=O)NCc3ccco3)c2=O)cc1F | 0 | 0 | 0 | 0 | 0 | 0
CCNc1nc(NCC)nc(Nn2cnnc2)n1 | 0 | 0 | 0 | 0 | 0 | 0
Cc1ccc(CSc2nnc(CNc3ccc(F)cc3)o2)cc1 | 0 | 0 | 0 | 0 | 0 | 0
COc1cc(OC)c(OC)cc1/C=N/N(C)c1ccccc1 | 0 | 0 | 0 | 0 | 54 | 0
Cc1cc(OCC(=O)NC(C)C)cc(C)c1Cl | 0 | 0 | 0 | 0 | 0 | 0
CN(C)N1C(N)=C(C#N)C(c2cccc3ccccc23)C2=C1CC(c1ccccc1)CC2=O (centres undefined) | 0 | 95.5 | 0 | 0 | 0 | 0
CCOC(=O)C1CCN(S(=O)(=O)c2ccc(C(C)(C)C)cc2)CC1 | 0 | 0 | 0 | 0 | 0 | 0
O=C(/C=C/c1ccc(O)c(O)c1)c1ccc(S(=O)(=O)N2CCCCCC2)cc1 | 0 | 95 | 0 | 0 | 0 | 0
O=[N+]([O-])c1cc2c(cc1/C=N/NS(=O)(=O)c1ccc(Br)cc1)OCO2 | 0 | 0 | 0 | 0 | 0 | 0
Cc1ccc(S(=O)(=O)N2C(=O)c3cccc4cccc2c34)cc1 | - | - | - | - | 0 | -
N#Cc1c(NC(=O)COC(=O)c2ccc(S(=O)(=O)N3CCCC3)cc2)sc2c1CCCCC2 | 0 | 0 | 0 | 0 | 0 | 0
COc1ccc(CCN2C(=O)NC(NC(=O)C(C)(C)C)(C(F)(F)F)C2=O)cc1OC (centres undefined) | 0 | 0 | 0 | 0 | 0 | 0
COc1ccc(N2C(=O)CN(Cc3ccc(OC)c(OC)c3)C2=S)cc1 | 0 | 0 | 0 | 0 | 0 | 0
Cc1ccc(-c2cn(-c3ccc(SC(F)F)cc3)c3[n+]2CCC3)cc1 | 0 | 98.5 | 0 | 0 | 0 | 0
COc1ccc([N+](=O)[O-])cc1N(CC(=O)NCCCOC(C)C)S(C)(=O)=O | 0 | 0 | 0 | 0 | 0 | 0
Cc1cc(C)n(-c2nc3ccccc3nc2N2CCN(S(=O)(=O)c3ccc4ccccc4c3)CC2)n1 | 0 | 54 | 0 | 0 | 0 | 0
COc1ccccc1NS(=O)(=O)c1cccc(C(=O)N/N=C(\C)c2ccc(-n3ccnc3)cc2)c1 | 0 | 100 | 0 | 0 | 0 | 0
CC(=O)N(Cc1ccccc1C)c1cccc(C)c1C | 0 | 0 | 0 | 0 | 0 | 0
CCN(CC)S(=O)(=O)c1ccc(NC(=O)COC(=O)c2ccc(NC(=O)CC#N)cc2)cc1 | 0 | 0 | 0 | 0 | 0 | 0
NC(=O)C1CCN(c2cc(Cl)nc(N)n2)CC1 | 0 | 0 | 0 | 0 | 0 | 0
SMILES | ABCG2 block | Lmaj promast | ABCB1 block | PKD1 kinase inh | Avidin bead fluor | GSH bead fluor
CCOC(=O)c1ccc2c(c1)n(CC)c(/C=C/N(C)c1ccccc1)[n+]2CC | 0 | 100 | 0 | 0 | 0 | 0
COc1cccc(CN2CCSCC2)c1 | 0 | 0 | 0 | 0 | 0 | 0
COc1cc(/C=C/C(=O)Nc2ccncc2)cc(OC)c1OC | 0 | 0 | 0 | 0 | 0 | 0
Cc1ccc(NC(=S)N(C)C)cc1C | - | - | - | - | 0 | -
CCOC(=O)c1oc2ccc(S(=O)(=O)n3nc(-c4ccc(C)cc4)cc3N)cc2c1C | 0 | 91 | 0 | 0 | 0 | 0
COC(=O)c1ccc(S(=O)(=O)N2CCCCCC2)cc1 | 0 | 0 | 0 | 0 | 0 | 0
c1ccc(-c2nc(NCCCn3ccnc3)c3oc4ccccc4c3n2)cc1 | 0 | 99.7 | 0 | 0 | 0 | 0
COc1ccc(CN2CCN(S(=O)(=O)c3ccccc3)CC2)cc1Br | 0 | 75.5 | 0 | 0 | 0 | 0
O=C(O)c1cc(C(=O)C2CCCCC2)c[nH]1 | 0 | 0 | 0 | 112 | 0 | 0
CC1(C)COC(c2cc([N+](=O)[O-])ccc2Cl)=N1 | 0 | 0 | 0 | 0 | 0 | 0
c1ccc2c(c1)N1CCCN=C1N2CCN1CCCCC1 | 0 | 0 | 0 | 0 | 0 | 0
Cc1ccc(C2C(C=Nc3c(C)n(C)n(-c4ccccc4)c3=O)=C(c3ccccc3)Oc3ccccc32)cc1 (centres undefined) | 0 | 56 | 0 | 0 | 0 | 0
Cc1ccc(S(=O)(=O)NC(=O)NCc2ccccn2)cc1 | 0 | 0 | 0 | 0 | 0 | 256
Cc1ccc(S(=O)(=O)Cn2nnnc2C(C(C)C)N2CCN(c3nc4ccccc4s3)CC2)cc1 (centres undefined) | 0 | 98.8 | 0 | 0 | 0 | 0
COc1cc(S(=O)(=O)Nc2cccc(C)c2)ccc1N=Cc1c(C)[nH]n(-c2ccccc2)c1=O | 0 | 56.9 | 0 | 0 | 0 | 0
CC(C)Cn1c(N2CCN(CC(=O)Nc3ccc(Cl)cc3)CC2)nc2ccccc21 | 0 | 86 | 0 | 0 | 0 | 0
Cc1ccc(Cl)cc1Nc1nc(-c2sc(NC(=O)C(C)(C)C)nc2C)cs1 | 0 | 96.7 | 0 | 0 | 0 | 0
CCn1c(NC(=O)c2ccc(C)cc2)c2ccccc2nc1=O | 0 | 76.9 | 0 | 0 | 0 | 0
CCOc1ccc(C(=O)Nc2ccccc2C#N)cc1[N+](=O)[O-] | 0 | 0 | 0 | 0 | 0 | 0
O=C(C1CCN(CC2CC=CCC2)CC1)N(CCc1ccccc1)Cc1ccccc1 (centres undefined) | 0 | 0 | 0 | 0 | 0 | 0
Cc1ccc(N2C(N)=C(C#N)C(c3ccsc3)C3=C2CC(C)(C)CC3=O)cc1 (centres undefined) | 0 | 72.5 | 0 | 0 | 0 | 0
Cc1ccc(NC(=O)Cc2ccc3c(c2)CCCC3)cc1C | 0 | 0 | 0 | 0 | 0 | 0
c1ccc(Nc2nc(NCc3ccco3)c3ccccc3n2)cc1 | - | - | - | - | 0 | -
O=C(c1cccs1)N1CCN(C2CCCCC2)CC1 | 0 | 83.2 | 0 | 0 | 0 | 0
Cc1ccc2[nH]c(=O)c(CN(Cc3ccc4c(c3)OCO4)Cc3nnnn3C3CCCC3)cc2c1 | 0 | 64 | 0 | 0 | 0 | 0
SMILES | ABCG2 block | Lmaj promast | ABCB1 block | PKD1 kinase inh | Avidin bead fluor | GSH bead fluor
COc1ccccc1NC(=O)Nc1ccnn1C1CCCCC1 | 0 | 0 | 0 | 0 | 0 | 266
CC(=O)c1ccc(N2CCN(c3ccc(S(=O)(=O)NCCCN(C)C)cc3[N+](=O)[O-])CC2)cc1 | 0 | 100 | 0 | 0 | 0 | 0
CNC(=O)c1nnsc1S(=O)(=O)c1ccc(Cl)cc1 | 0 | 59 | 0 | 0 | 0 | 0
O=C(CCS(=O)(=O)CCN1CCOCC1)NCNC(=O)CCS(=O)(=O)CCN1CCOCC1 | 0 | 0 | 0 | 0 | 0 | 0
CC(=O)N1CCN(c2cc(N3CCCC3)c(F)cc2[N+](=O)[O-])CC1 | 0 | 0 | 0 | 0 | 0 | 0
CCCCOC(=O)Nc1ccc(S(=O)(=O)Nc2ccc([N+](=O)[O-])cc2)cc1 | 0 | 78 | - | 0 | 0 | 0
CCc1nc(C)cn1S(=O)(=O)c1cc(Br)c(C)cc1OC | 0 | 99 | 0 | 0 | 0 | 0
COc1ccc(OC)c(NC(=O)CSc2nnc(CNC(=O)COc3ccc(Cl)cc3)o2)c1 | 0 | 0 | 0 | 0 | 68 | 0
